Data from ChEMBL document CHEMBL1938372, “Design and synthesis of conformationally constrained inhibitors of non-nucleoside reverse transcriptase” (J Med Chem, 2011).
Values after ≈ are worked out from the molar mass of the structure shown. Active and inactive are the calls of the source. The calls are words filed in the database; no cut-off is given here.

Legend:
MT4 = experiment: Cytotoxicity against human MT4 cells up to 8.3 uM; format: cell-based
Method in brief: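 MT-4 cells in RPMI 1640 with 10% FBS or 50% NHS, run alongside the antiviral CIC95 assay; cytotoxicity checked up to the assay upper limit of 8.3 μM.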

[1] = biological target: Human immunodeficiency virus type 1 reverse transcriptase (Human immunodeficiency virus 1, UniProt Q72547, K103N); experiment: Inhibition of Human immunodeficiency virus reverse transcriptase K103N mutant by SPA assay
Method in brief: (§1)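 Recombinant HIV-1 RT polymerase scintillation proximity assay run with mutant enzyme, reported as Ki (nM). Values are geometric means of at least two determinations, each within 2-fold of the mean; SEM is given where there were ≥3 determinations.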

[2] = Volume of distribution in Beagle dog at 2 mg/kg, po and 1 mg/kg, iv; format: ADME, organism-based, Canis lupus familiaris; conditions: in vivo
Method in brief: (§2)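 PK in Sprague-Dawley rats (iv solution in DMSO via an indwelling jugular cannula, or oral suspension in aqueous methylcellulose/Methocel) and beagle dogs (iv and oral given crossover, same vehicles). Plasma levels by LC-MS. F from oral versus iv dose-normalized AUC. Average of at least two animals; rat values within 25% of the mean.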

[3] = tested on: Human immunodeficiency virus; experiment: Antiviral activity against Human immunodeficiency virus harboring reverse transcriptase Y181C mutant assessed as inhibition of viral replication; format: functional, organism-based
Method in brief: (§3)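 Phenosense cell culture assay against a panel of clinically derived RT mutant viruses in the presence of 10% FBS. IC50 is the compound concentration blocking 50% of viral replication. Each value is the average of two determinations.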

[4] = tested on: Human immunodeficiency virus; experiment: Antiviral activity against Human immunodeficiency virus harboring reverse transcriptase L100l mutant assessed as inhibition of viral replication; format: functional, organism-based; method in brief: as §3
[5] = Plasma clearance in Sprague-Dawley rat at 10 mg/kg, po and 2 mg/kg, iv; format: ADME, organism-based; method in brief: as §2
[6] = tested on: Human immunodeficiency virus; experiment: Antiviral activity against wild type Human immunodeficiency virus assessed as inhibition of viral replication; format: functional, organism-based
[7] = tested on: Human immunodeficiency virus; experiment: Antiviral activity against Human immunodeficiency virus harboring reverse transcriptase K101E/Y181C/G190A triple mutant assessed as inhibition of viral replication; format: functional, organism-based; method in brief: as §3
[8] = Plasma clearance in Beagle dog at 2 mg/kg, po and 1 mg/kg, iv; format: ADME, organism-based, Canis lupus familiaris; method in brief: as §2
[9] = tested on: Human immunodeficiency virus; experiment: Antiviral activity against multidrug-resistant Human immunodeficiency virus assessed as inhibition of viral replication; format: functional, organism-based; method in brief: as §3
[10] = biological target: Human immunodeficiency virus type 1 reverse transcriptase (Human immunodeficiency virus 1, UniProt Q72547, Y181C); experiment: Inhibition of Human immunodeficiency virus reverse transcriptase Y181C mutant by SPA assay; method in brief: as §1
[11] = tested on: Human immunodeficiency virus; experiment: Antiviral activity against Human immunodeficiency virus expressing reverse transcriptase K103N mutant infected in human MT4 cells by p24 antigen assay in the presence of 10% FBS; format: functional; conditions: Human immunodeficiency virus 1, MT4; read-out: CIC95
Method in brief: (§4)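 Antiviral spread assay in MT-4 human T-lymphoid cells kept in RPMI 1640 with 10% FBS. Value is the CIC95, the concentration inhibiting virus replication by >95%. Reported as the geometric mean of at least two determinations, all within 2-fold of the mean. Cytotoxicity was checked up to the assay upper limit of 8.3 μM.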

[12] = tested on: Human immunodeficiency virus; experiment: Antiviral activity against Human immunodeficiency virus harboring reverse transcriptase K101E/G190A double mutant assessed as inhibition of viral replication; format: functional, organism-based; method in brief: as §3
[13] = Volume of distribution in Sprague-Dawley rat at 10 mg/kg, po and 2 mg/kg, iv; format: ADME, organism-based; conditions: in vivo; method in brief: as §2
[14] = tested on: Human immunodeficiency virus; experiment: Antiviral activity against Human immunodeficiency virus expressing wild type reverse transcriptase infected in human MT4 cells by p24 antigen assay in the presence of 50% normal human serum; format: functional; conditions: Human immunodeficiency virus 1, MT4; read-out: CIC95
Method in brief: (§5)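 MT-4 human T-lymphoid cells in RPMI 1640 with either 10% FBS or 50% NHS; CIC95 taken as the concentration inhibiting virus spread/replication by >95%. Geometric mean of at least two determinations, individual values within 2-fold; SEM given when ≥3 determinations.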

[15] = tested on: Human immunodeficiency virus; experiment: Antiviral activity against Human immunodeficiency virus harboring reverse transcriptase Y188L mutant assessed as inhibition of viral replication; format: functional, organism-based; method in brief: as §3
[16] = Inhibition of Human immunodeficiency virus reverse transcriptase by SPA assay
[17] = tested on: Human immunodeficiency virus; experiment: Antiviral activity against Human immunodeficiency virus harboring reverse transcriptase K103N/P225H double mutant assessed as inhibition of viral replication; format: functional, organism-based; method in brief: as §3
[18] = tested on: Human immunodeficiency virus; experiment: Antiviral activity against Human immunodeficiency virus harboring reverse transcriptase V106A/G190A/F227L triple mutant assessed as inhibition of viral replication; format: functional, organism-based; method in brief: as §3
[19] = tested on: Human immunodeficiency virus; experiment: Antiviral activity against Human immunodeficiency virus harboring reverse transcriptase L100l/K103N/P225P/H triple mutant assessed as inhibition of viral replication; format: functional, organism-based; method in brief: as §3
Canis familiaris = experiment: Dose normalised AUC in Beagle dog at 2 mg/kg, po by LC-MS analysis; format: ADME, organism-based, Canis lupus familiaris; set-up: dose 2 mg/kg, route oral; conditions: in vivo; method in brief: as §2
[20] = tested on: Human immunodeficiency virus; experiment: Antiviral activity against Human immunodeficiency virus harboring reverse transcriptase G190S mutant assessed as inhibition of viral replication; format: functional, organism-based; method in brief: as §3
[21] = tested on: Human immunodeficiency virus; experiment: Antiviral activity against Human immunodeficiency virus expressing reverse transcriptase Y181C mutant infected in human MT4 cells by p24 antigen assay in the presence of 10% FBS; format: functional; conditions: Human immunodeficiency virus 1, MT4; read-out: CIC95; method in brief: as §4
Rattus norvegicus = experiment: Dose normalised AUC in Sprague-Dawley rat at 10 mg/kg, po by LC-MS analysis; format: ADME, organism-based; set-up: dose 10 mg/kg, route oral; conditions: in vivo; method in brief: as §2
[22] = Half life in Sprague-Dawley rat at 10 mg/kg, po and 2 mg/kg, iv; format: ADME, organism-based; conditions: in vivo; method in brief: as §2
[23] = tested on: Human immunodeficiency virus; experiment: Antiviral activity against Human immunodeficiency virus harboring reverse transcriptase G190A mutant assessed as inhibition of viral replication; format: functional, organism-based; method in brief: as §3
[24] = tested on: Human immunodeficiency virus; experiment: Antiviral activity against Human immunodeficiency virus harboring reverse transcriptase K103N mutant assessed as inhibition of viral replication; format: functional, organism-based; method in brief: as §3
[25] = tested on: Human immunodeficiency virus; experiment: Antiviral activity against Human immunodeficiency virus expressing wild type reverse transcriptase infected in human MT4 cells by p24 antigen assay in the presence of 10% FBS; format: functional; conditions: Human immunodeficiency virus 1, MT4; read-out: CIC95; method in brief: as §5
[26] = Bioavailability in Sprague-Dawley rat at 10 mg/kg, po and 2 mg/kg, iv; format: ADME, organism-based; conditions: in vivo; method in brief: as §2
[27] = Half life in Beagle dog at 2 mg/kg, po and 1 mg/kg, iv; format: ADME, organism-based, Canis lupus familiaris; conditions: in vivo; method in brief: as §2
[28] = tested on: Human immunodeficiency virus; experiment: Antiviral activity against Human immunodeficiency virus harboring reverse transcriptase K103N/Y181C/G190A triple mutant assessed as inhibition of viral replication; format: functional, organism-based; method in brief: as §3
[29] = Bioavailability in Beagle dog at 2 mg/kg, po and 1 mg/kg, iv; format: ADME, organism-based, Canis lupus familiaris; conditions: in vivo; method in brief: as §2
[30] = Solubility of the compound in water at pH 2; format: physicochemical
Method in brief: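 Water solubility of the solid compound measured at pH 2 and at pH 7.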

[31] = Volume of distribution in Beagle dog at 0.125 mg/kg, iv; format: ADME, organism-based, Canis lupus familiaris; set-up: dose 0.125 mg/kg, route intravenous; conditions: in vivo; method in brief: as §2
[32] = Plasma clearance in Beagle dog at 0.125 mg/kg, iv; format: ADME, organism-based, Canis lupus familiaris; set-up: dose 0.125 mg/kg, route intravenous; method in brief: as §2
[33] = Half life in Beagle dog at 0.125 mg/kg, iv; format: ADME, organism-based, Canis lupus familiaris; set-up: dose 0.125 mg/kg, route intravenous; conditions: in vivo; method in brief: as §2

SMILES	Activity (MT4)	Ki [1]	clearance [5]	Ki [10]	IC95 [11]	Vd [13]	IC95 [14]	Ki [16]	IC95 [21]	AUC/dose (Rattus norvegicus)	half-life [22]	IC95 [25]	bioavailability [26]	other results
N#Cc1cc(Cl)cc(Oc2c(Cl)ccc3c2cnn3Cc2n[nH]c3ncccc23)c1 [MK-6186]	Non-toxic	0.58 nM	18 mL/min/kg	0.6 nM	15 nM	10.5 L/kg	64 nM	0.34 nM	58 nM	1.6 µM·h	7.6 h	11 nM	76%	Vd [2]: 6 L/kg; inhibition [3]: Active; inhibition [4]: Active; inhibition [6]: Active; inhibition [7]: Active; clearance [8]: 6.1 mL/min/kg; inhibition [9]: Active; inhibition [12]: Active; inhibition [15]: inactive; inhibition [17]: Active; inhibition [18]: inactive; inhibition [19]: Active; AUC/dose (Canis familiaris): 2.3 µM·h; inhibition [20]: Active; inhibition [23]: Active; inhibition [24]: Active; half-life [27]: 12.8 h; inhibition [28]: Active; bioavailability [29]: 48%; solubility [30]: < 0.1 µg/mL
N#Cc1cc(Cl)cc(Oc2c(Cl)ccc3c2c(Cl)nn3Cc2n[nH]c3ncccc23)c1	Non-toxic	28 nM		42 nM	> 2000 nM		> 5000 nM	46 nM	> 2000 nM			> 500 nM		
N#Cc1cc(Cl)cc(Oc2c(Cl)ccc3c2ncn3Cc2n[nH]c3ncccc23)c1	Non-toxic	5.3 nM	25.6 mL/min/kg	3.3 nM	66 nM	3.3 L/kg	390 nM	2 nM	320 nM	0.56 µM·h	2.4 h	23 nM	36%	Vd [2]: 0.37 L/kg; clearance [8]: 2.2 mL/min/kg; half-life [27]: 12.8 h; solubility [30]: 10 µg/mL (≈ 23 µM)
N#Cc1cc(Cl)cc(Oc2cc(NCc3n[nH]c4ncccc34)c(N)cc2Cl)c1	Non-toxic	3.8 nM		3.3 nM	40 nM			2.3 nM				24 nM		
Cc1nc2c(Oc3cc(Cl)cc(C#N)c3)c(Cl)ccc2n1Cc1n[nH]c2ncccc12	Non-toxic	> 600 nM		> 300 nM			> 833 nM	> 300 nM				> 833 nM		
N#Cc1cc(Cl)cc(Oc2c(Cl)ccc3c2[nH]c(=O)n3Cc2n[nH]c3ncccc23)c1	Non-toxic	> 600 nM		> 300 nM			> 833 nM	> 300 nM				> 833 nM		
N#Cc1cc(Cl)cc(Oc2c(Cl)ccc3c2nnn3Cc2n[nH]c3ncccc23)c1	Non-toxic	0.43 nM	14 mL/min/kg	0.44 nM	3.8 nM	5.5 L/kg	23 nM	0.24 nM	18 nM	0.18 µM·h	4.8 h	4.3 nM	7.3%	Vd [2]: 1.3 L/kg; inhibition [3]: Active; inhibition [4]: Active; inhibition [6]: Active; inhibition [7]: Active; clearance [8]: 1.6 mL/min/kg; inhibition [9]: Active; inhibition [12]: Active; inhibition [15]: inactive; inhibition [17]: Active; inhibition [18]: inactive; inhibition [19]: Active; AUC/dose (Canis familiaris): 0.45 µM·h; inhibition [20]: Active; inhibition [23]: Active; inhibition [24]: Active; half-life [27]: 11.3 h; inhibition [28]: Active; bioavailability [29]: 9.5%; solubility [30]: < 0.1 µg/mL
NCc1cc(Cl)cc(Oc2c(Cl)ccc3c2nnn3Cc2n[nH]c3ncccc23)c1Cl	Non-toxic				232 nM		281 nM		418 nM			57 nM		
N#Cc1cc(Cl)cc(Oc2c(Cl)ccc3c2nnn3Cc2n[nH]c3nc(N)ccc23)c1	Non-toxic	0.94 nM	11.9 mL/min/kg	1.2 nM	5.8 nM	4.4 L/kg	36 nM	1.1 nM	37 nM	0.02 µM·h	4.7 h	3 nM	< 1%	Vd [31]: 0.65 L/kg; clearance [32]: 2.2 mL/min/kg; half-life [33]: 12.8 h
N#Cc1cc(Cl)cc(Oc2cc3c(cc2Cl)nnn3Cc2n[nH]c3ncccc23)c1	Non-toxic	> 300 nM		> 900 nM				> 300 nM				> 833 nM		
N#Cc1cc(Cl)cc(Oc2cc3c(cc2Cl)ncn3Cc2n[nH]c3ncccc23)c1	Non-toxic	> 100 nM		> 100 nM	732 nM			114 nM				693 nM		
